# From PubChem
# Sampled rows, rich in hits. Any-hit rate of the full collection: about 0.61%.
# E-sel inducer: E-selectin induction on HUVECs. AID 686992. HUVEC E-selectin immunofluorescence imaging; normalized: neutral wells 0, TNF-alpha wells 100. 260,000 compounds, 0.37% hits. P16581. activation, % at 7.58 µM;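 active = mean E-selectin-positive cell signal at least 10% of the positive control, reached in at least 60% of replicates, without over 20% cell loss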
# Target sequence (P16581 whole entry, looked up): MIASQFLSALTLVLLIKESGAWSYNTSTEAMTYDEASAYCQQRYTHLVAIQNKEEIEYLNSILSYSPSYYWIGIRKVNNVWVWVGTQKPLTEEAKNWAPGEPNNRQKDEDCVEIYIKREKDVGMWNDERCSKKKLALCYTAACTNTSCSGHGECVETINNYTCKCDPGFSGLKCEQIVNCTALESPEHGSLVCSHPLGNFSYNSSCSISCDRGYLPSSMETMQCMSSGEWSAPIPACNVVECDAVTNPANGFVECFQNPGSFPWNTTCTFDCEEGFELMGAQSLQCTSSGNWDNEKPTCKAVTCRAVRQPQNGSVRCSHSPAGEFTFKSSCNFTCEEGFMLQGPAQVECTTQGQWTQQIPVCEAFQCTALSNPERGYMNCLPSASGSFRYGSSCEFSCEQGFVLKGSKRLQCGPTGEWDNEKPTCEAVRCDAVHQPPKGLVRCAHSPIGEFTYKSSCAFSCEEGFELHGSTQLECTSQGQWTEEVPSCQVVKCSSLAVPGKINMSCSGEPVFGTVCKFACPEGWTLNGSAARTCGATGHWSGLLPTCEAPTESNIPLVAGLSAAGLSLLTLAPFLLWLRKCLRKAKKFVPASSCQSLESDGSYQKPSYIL
#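 Assay system: HUVEC primary endothelial cells. Input: 3,000 HUVEC seeded per well. Doses: one compound dose added by pin transfer. Read-out basis: % PE-positive cells. Benchmarks: TNF-alpha high, DMSO low. Detection: immunofluorescence imaging. Buffer or medium: EGM-2, gelatin.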
# CFTR F508del cor: correctors of CFTR F508del function in bronchial epithelial cells; 350,000 compounds, 0.36% hits; CFBE cells, YFP halide quenching; stimulated with forskolin plus potentiator P3; % fluorescence drop versus neutral controls; activity (quench increase), % at 7.58 µM; AID 720511;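 active = mean added fluorescence quench of at least 8% versus neutral control, with both replicates also reaching 8%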;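 also: cells transiently co-express mutant CFTR-F508del with the halide-sensitive YFP; corrector assay measuring rescue of mutant channel to the surface after 24 h compound exposure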
# XiGFP reactiv: X-chromosome reactivation activator. XiGFP mouse fibroblasts, % GFP-positive cells imaging, 3 d; cells co-treated with 5-aza-dC sensitizer; scaled so ellipticine positive control = 100%. activation, % at 7.58 µM. 360,000 compounds, 0.055% hits;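 active = mean normalized replicate activation at least 10% and every replicate at or above 10%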;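 also: 0% = median of on-plate neutral control wells and 100% = ellipticine 6 µM median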
#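 Assay system – SV40-immortalized XiGFP fibroblast cells, line 68-5-11 · Buffer or medium – DMEM supplemented with 5-aza-dC as sensitizing agent · Dosing – one concentration, pinned · Benchmarks – positive control ellipticine, 6 µM final · Times – 3 days compound exposure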
# The depositor's hits bear a star; · = no result given; ! = not confirmed by another sample.
SMILES,E-sel inducer,CFTR F508del cor,XiGFP reactiv
COc1cccc(NC(=O)c2ccc(OC(F)(F)F)cc2)c1,41.9*,0.7,0.0
CC(=O)c1cc(NC(=O)c2cccc(C(F)(F)F)c2)c(=O)oc1C,·,10.7*,0.2
COc1ccccc1S(=O)(=O)N[C@H]1CC[C@H](CCn2cc(C3CCCC3)nn2)O[C@@H]1CO,-0.1,-1.4,0.5
CC(CN1CCCC1)OC(=O)c1ccccc1Cl (centres undefined),·,·,-0.2
CC(C)CC1Nc2ncnc(N3CCN(c4ccccn4)CC3)c2N(Cc2ccc(Br)cc2)C1=O (centres undefined),1.5,8.3*,0.0
C[C@H]1CN([C@@H](C)CO)C(=O)c2cccc(NC(=O)c3ccc(-c4nccs4)cc3)c2O[C@@H]1CN(C)C,5.7,2.3,-1.0
CCN1CCc2c(sc(NC(=O)c3ccc(S(=O)(=O)N4CC(C)OC(C)C4)cc3)c2C(N)=O)C1 (centres undefined),·,-1.2,0.3
C[C@H]1CN([C@@H](C)CO)C(=O)c2cccc(NC(=O)Nc3ccccc3)c2O[C@H]1CN(C)Cc1ccc(C(=O)O)cc1,1.9,0.5,-0.4
C[C@H](NC(=O)c1nc[nH]c1C(=O)N1CCN(C(=O)OC(C)(C)C)CC1)C(=O)OC(C)(C)C,0.0,1.7,-0.2
C[C@H](CO)N1C[C@H](C)[C@@H](CN(C)Cc2ccc(C(F)(F)F)cc2)Oc2c(NC(=O)CCCCCC(=O)Nc3ccccc3N)cccc2C1=O,0.0,2.1,-0.9
COc1cc(NC(=S)NCc2cccnc2)cc(OC)c1,·,1.5,0.1
C[C@H](CO)N1C[C@H](C)[C@@H](CN(C)S(=O)(=O)c2cn(C)cn2)Oc2ccc(NC(=O)c3ccncc3)cc2CC1=O,10.9,1.8,0.0
Nc1ccn([C@H]2C[C@H](O)[C@@H](CO)O2)c(=O)n1,-0.3,8.0*!,-0.1
O=C(Nc1cccc(C2=NCCN2)c1)Nc1cccc(C2=NCCN2)c1,0.5,8.3*,0.2
C[C@@H]1CN([C@H](C)CO)C(=O)Cc2cc(NS(=O)(=O)c3ccc(Cl)cc3)ccc2O[C@H]1CN(C)S(C)(=O)=O,-11.1,-0.9,0.0
O=S(=O)(Nc1ncccn1)c1ccc(NC(=S)N2CCN(c3cccc(C(F)(F)F)c3)CC2)cc1,0.4,-1.2,-0.1
CC(C)CC#Cc1ccc([C@@H]2[C@@H](CO)N3C(=O)CN(C(=O)c4ccccn4)C[C@H]23)cc1,0.1,-0.3,0.2
O=C(CSc1nc2ccccc2n1-c1ccccc1)Nc1ncc(Cl)cc1Cl,1.8,8.7*,0.0
COc1ccc2c(c1OC)OCC2C (centres undefined),2.2,8.1*,0.0
CC1=Nc2cc(C(=O)NCCCN3CCN(C)CC3)ccc2Sc2ccc(C)cc21,·,-0.9,0.0
CCOc1ccc(S(=O)(=O)N2CCOCC2)cc1NC(=O)CSCC(=O)Nc1ccc(C)cc1,0.9,0.2,-0.1
CC(C)(C)NC(=S)N/N=C\c1ccc(-c2ccc([N+](=O)[O-])cc2)o1,·,0.3,66.4*
COc1ccccc1S(=O)(=O)N[C@H]1C=C[C@H](CC(=O)N2CCOCC2)O[C@H]1CO,0.0,-1.1,0.6
O=[N+]([O-])c1ccc(N=Nc2c(Cl)cc(O)cc2Cl)cc1,0.1,10.1*,0.0
COc1ccc(N(C)S(=O)(=O)c2cccc(C(=O)NC3CCCC3)c2)cc1,·,4.3,0.3
SMILES,E-sel inducer,CFTR F508del cor,XiGFP reactiv
CN(C(=O)COc1cc(=O)n(C)c2ccccc12)c1ccc(Cl)cc1,0.0,-3.5,0.2
COc1ccc(NC(=O)CCc2ccccc2)cc1S(=O)(=O)N1CCCCC1,·,4.1,140.7*
COc1ccc(NC(=O)c2cc(-c3ccco3)on2)c(OC)c1,10.6,1.8,0.0
O=C(C[C@H]1C=C[C@H](NC(=O)c2ccc3c(c2)OCO3)[C@@H](CO)O1)NCc1ccc(F)cc1,-0.5,-2.0,0.5
NS(=O)(=O)c1ccc(Cl)c(S(N)(=O)=O)c1,-0.9,10.5*,-0.7
OC[C@H]1[C@H](c2ccc(C#Cc3ccccc3)cc2)[C@@H]2CN(CC3CCOCC3)CCCCN12,0.3,-0.1,0.0
CCC(=O)N1[C@H](CO)[C@@H]2c3ccccc3N(C(=O)NC(C)C)C[C@@H]21,-0.4,-1.1,0.1
C[C@H](CO)N1C[C@H](C)[C@@H](CN(C)S(=O)(=O)c2cn(C)cn2)OCCCC[C@H](C)Oc2ccc(N(C)C)cc2C1=O,-0.2,-0.2,0.1
CNC[C@@H]1Oc2ccc(NC(=O)C3CC3)cc2C(=O)N([C@H](C)CO)C[C@@H]1C,0.1,0.7,0.1
C[C@@H]1CN([C@H](C)CO)S(=O)(=O)c2ccc(C#CC3CCCCC3)cc2O[C@H]1CN(C)Cc1cccnc1,-0.2,3.7,-0.9
C[C@@H]1CN([C@@H](C)CO)C(=O)Cc2cc(NC(=O)CCC(F)(F)F)ccc2O[C@@H]1CN(C)Cc1ccc(-c2ccccc2)cc1,1.7,-2.1,-0.5
